{"source": "paper PMC3730172", "about": "(Scientific Reports, 2013)", "key": {"[1]": {"molecular_target": "T1, PPM1A (Homo sapiens, UniProt P35813)", "T1 sequence (P35813 1-382)": "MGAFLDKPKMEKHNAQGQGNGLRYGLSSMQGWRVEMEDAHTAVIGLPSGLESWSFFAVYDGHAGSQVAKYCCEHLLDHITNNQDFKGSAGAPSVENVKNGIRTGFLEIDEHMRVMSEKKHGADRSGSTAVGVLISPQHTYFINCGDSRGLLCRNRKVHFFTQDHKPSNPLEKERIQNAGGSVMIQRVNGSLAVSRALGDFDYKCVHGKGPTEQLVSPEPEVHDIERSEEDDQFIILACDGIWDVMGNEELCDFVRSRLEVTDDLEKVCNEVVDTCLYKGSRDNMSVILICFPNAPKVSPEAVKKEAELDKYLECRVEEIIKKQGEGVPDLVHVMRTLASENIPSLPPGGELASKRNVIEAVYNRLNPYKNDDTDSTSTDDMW", "assay": "PPM1A-catalyzed pNPP hydrolysis, metal ion activation and inhibition", "type": "biochemical", "details": "PPM1A wild type, Mn^2+ as variable substrate, pH 8.0, 25°C", "procedure,_shortened": "(§1)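 Recombinant N-terminal His-tagged human wild-type enzyme in pNPP buffer (0.05 M Tris/0.05 M Bis-Tris/0.1 M acetate), pH 8.0, 25°C. Metal activation: Mn2+ varied 1 to 100 mM with saturating pNPP (10-40 mM), EDTA stop, 405 nm, Michaelis-Menten fit. Inhibition: pNPP fixed at 20 mM, Mn2+ varied, Cd2+ at 0, 0.25, 0.5 and 1.0 µM; double-reciprocal analysis.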"}, "[2]": {"molecular_target": "T2, PPM1G (Homo sapiens, UniProt O15355)", "T2 sequence (O15355 1-546)": "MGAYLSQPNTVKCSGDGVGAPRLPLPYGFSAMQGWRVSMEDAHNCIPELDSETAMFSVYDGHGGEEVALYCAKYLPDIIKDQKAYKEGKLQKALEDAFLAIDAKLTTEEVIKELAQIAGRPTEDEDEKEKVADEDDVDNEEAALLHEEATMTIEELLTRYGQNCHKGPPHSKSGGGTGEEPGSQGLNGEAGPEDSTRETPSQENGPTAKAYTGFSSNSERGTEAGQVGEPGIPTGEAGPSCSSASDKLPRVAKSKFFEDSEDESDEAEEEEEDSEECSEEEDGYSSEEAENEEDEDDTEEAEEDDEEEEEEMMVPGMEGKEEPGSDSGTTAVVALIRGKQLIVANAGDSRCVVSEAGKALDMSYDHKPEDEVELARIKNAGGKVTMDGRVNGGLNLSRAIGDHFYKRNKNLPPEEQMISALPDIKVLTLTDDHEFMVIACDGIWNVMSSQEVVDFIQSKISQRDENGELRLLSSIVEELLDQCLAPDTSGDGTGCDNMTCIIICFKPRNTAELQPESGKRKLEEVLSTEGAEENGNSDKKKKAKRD", "assay": "PPM1G-catalyzed pNPP hydrolysis, metal ion activation and inhibition", "type": "biochemical", "details": "PPM1G wild type, Mn^2+ as variable substrate, pH 8.0, 25°C", "procedure,_shortened": "as §1"}, "[3]": {"molecular_target": "PP2A (Homo sapiens, UniProt P67775)", "sequence (P67775 whole entry)": "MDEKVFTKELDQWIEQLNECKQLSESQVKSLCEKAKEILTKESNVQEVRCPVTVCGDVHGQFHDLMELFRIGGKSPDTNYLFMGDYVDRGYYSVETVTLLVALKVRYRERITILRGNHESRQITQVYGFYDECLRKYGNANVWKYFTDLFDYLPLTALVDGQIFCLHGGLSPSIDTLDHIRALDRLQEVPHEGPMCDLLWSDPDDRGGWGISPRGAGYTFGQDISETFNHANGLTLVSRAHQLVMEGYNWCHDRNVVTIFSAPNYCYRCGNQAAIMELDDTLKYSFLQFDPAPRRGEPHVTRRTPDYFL", "sequence (P30153 2-589 partner limits assumed)": "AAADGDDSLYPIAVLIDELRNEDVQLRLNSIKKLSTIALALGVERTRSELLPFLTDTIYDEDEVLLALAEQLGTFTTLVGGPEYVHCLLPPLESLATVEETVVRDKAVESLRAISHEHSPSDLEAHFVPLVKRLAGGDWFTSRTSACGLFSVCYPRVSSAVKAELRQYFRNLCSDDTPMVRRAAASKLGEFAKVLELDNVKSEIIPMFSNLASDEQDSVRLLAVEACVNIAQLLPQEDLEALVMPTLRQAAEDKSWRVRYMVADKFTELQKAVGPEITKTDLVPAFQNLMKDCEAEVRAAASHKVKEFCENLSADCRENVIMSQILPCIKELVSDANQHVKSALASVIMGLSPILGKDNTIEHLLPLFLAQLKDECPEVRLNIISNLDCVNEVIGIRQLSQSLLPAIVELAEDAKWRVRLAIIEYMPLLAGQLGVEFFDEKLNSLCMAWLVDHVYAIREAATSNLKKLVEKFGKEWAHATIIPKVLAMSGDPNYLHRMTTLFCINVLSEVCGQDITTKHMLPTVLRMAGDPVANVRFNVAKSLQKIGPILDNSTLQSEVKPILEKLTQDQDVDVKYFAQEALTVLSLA", "assay": "Cadmium inhibition assay of PP2A", "type": "biochemical", "details": "pNPP, pH 8.0, 25°C", "procedure,_shortened": "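Commercial PP2A assayed on pNPP in 0.05 M Tris/0.05 M Bis-Tris/0.1 M acetate at pH 8.0 and 25°C; EDTA (0.5 M, pH 10.0) stop; p-nitrophenol at 405 nm.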"}, "[4]": {"molecular_target": "T3, PHLPP2 catalytic domain (Homo sapiens, UniProt Q6ZVD8)", "T3 sequence (Q6ZVD8 784-1033)": "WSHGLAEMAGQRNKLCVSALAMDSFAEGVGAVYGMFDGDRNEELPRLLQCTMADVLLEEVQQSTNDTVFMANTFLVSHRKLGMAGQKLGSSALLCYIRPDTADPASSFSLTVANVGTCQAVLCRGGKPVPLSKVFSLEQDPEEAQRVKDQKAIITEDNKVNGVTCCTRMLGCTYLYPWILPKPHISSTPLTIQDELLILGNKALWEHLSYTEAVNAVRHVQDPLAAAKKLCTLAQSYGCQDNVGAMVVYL", "assay": "Cadmium inhibition assay of PHLPP2 catalytic domain", "type": "biochemical", "details": "pNPP, pH 8.0, 25°C", "procedure,_shortened": "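His-tagged human PHLPP2 catalytic domain (residues 784-1033) expressed from pET-30a; pNPP hydrolysis in 0.05 M Tris, 0.05 M Bis-Tris, 0.1 M acetate, pH 8.0, 25°C, stopped with 0.5 M EDTA pH 10.0; p-nitrophenol at 405 nm.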"}, "[5]": {"molecular_target": "T1, PPM1A", "assay": "Dephosphorylation of pp-ERK2 protein by PPM1A in vitro", "type": "biochemical", "details": "1.5 μM Cd^2+, 1 mM Mn^2+, pH 8.0, 37°C, wild-type PPM1A", "procedure,_shortened": "(§2)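 Recombinant doubly phosphorylated ERK2 as substrate in 0.05 M Tris/0.05 M Bis-Tris/0.1 M acetate, pH 8.0, 37°C, 1 mM Mn2+, with or without 1.5 µM Cd2+; reactions started by adding phosphatase, stopped by boiling in SDS buffer (100°C, 10 min); phospho-ERK (pT/pY) by Western blot; triplicate, mean ± standard error.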"}, "[6]": {"molecular_target": "T2, PPM1G", "assay": "Dephosphorylation of pp-ERK2 protein by PPM1G in vitro", "type": "biochemical", "details": "1.5 μM Cd^2+, 1 mM Mn^2+, pH 8.0, 37°C", "procedure,_shortened": "as §2"}, "[7]": {"molecular_target": "T4, striatum-enriched phosphatase (STEP) (Homo sapiens, UniProt P54829)", "T4 sequence (P54829 1-565)": "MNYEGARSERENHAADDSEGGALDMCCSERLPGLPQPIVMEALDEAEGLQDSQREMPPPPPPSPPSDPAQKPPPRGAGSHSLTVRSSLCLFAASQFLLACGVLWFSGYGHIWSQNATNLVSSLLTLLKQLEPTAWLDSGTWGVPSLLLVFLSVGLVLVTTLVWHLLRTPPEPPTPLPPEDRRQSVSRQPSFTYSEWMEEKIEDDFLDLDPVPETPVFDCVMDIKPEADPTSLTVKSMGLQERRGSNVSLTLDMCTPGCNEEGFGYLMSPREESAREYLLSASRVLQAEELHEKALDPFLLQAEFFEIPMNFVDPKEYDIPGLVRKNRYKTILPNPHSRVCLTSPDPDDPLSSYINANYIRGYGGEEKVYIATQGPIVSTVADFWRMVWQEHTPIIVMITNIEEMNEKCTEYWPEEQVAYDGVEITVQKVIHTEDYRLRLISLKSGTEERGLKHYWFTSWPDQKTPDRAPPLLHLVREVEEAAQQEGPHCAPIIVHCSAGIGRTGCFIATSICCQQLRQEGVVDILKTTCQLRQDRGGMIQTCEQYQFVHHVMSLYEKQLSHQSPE", "assay": "Dephosphorylation of pp-ERK2 protein by STEP in vitro", "type": "biochemical", "details": "1.5 μM Cd^2+, pH 8.0, 37°C"}, "[8]": {"molecular_target": "T5, PPM1A D282A (Homo sapiens, UniProt P35813, D282A)", "T5 sequence (P35813 1-382 D282A)": "T1 sequence (P35813 1-382) with D282A", "assay": "Dephosphorylation of pp-ERK2 protein by PPM1A D282A in vitro", "type": "biochemical", "details": "1.5 μM Cd^2+", "procedure,_shortened": "as §2"}, "[9]": {"molecular_target": "T6, PPM1A D239K (Homo sapiens, UniProt P35813, D239K)", "T6 sequence (P35813 1-382 D239K)": "T1 sequence (P35813 1-382) with D239K", "assay": "Dephosphorylation of pp-ERK2 protein by PPM1A D239K in vitro", "type": "biochemical", "details": "1.5 μM Cd^2+", "procedure,_shortened": "as §2"}, "[10]": {"molecular_target": "T1, PPM1A", "assay": "PPM1A-catalyzed hydrolysis of pp-ERK and pp-P38 phospho-peptides", "type": "biochemical", "details": "pp-ERK and pp-P38 phospho-peptide substrates"}, "[11]": {"molecular_target": "T2, PPM1G", "assay": "PPM1G-catalyzed hydrolysis of pp-ERK and pp-P38 phospho-peptides", "type": "biochemical", "details": "pp-ERK and pp-P38 phospho-peptide substrates"}, "[12]": {"test_system": "PPM1A-regulated P38 and JNK-1 phosphorylation in HEK293 cells", "type": "cell-based, human", "details": "HEK293, PPM1A overexpression, 1.5 μM CdCl2 6 h, sorbitol 0.4 M 20 min", "procedure,_shortened": "(§3)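 Transfected HEK293 (Flag-tagged wild-type PPM1A, D239K mutant, or control vector) starved 12 h at 36 h post-transfection, then exposed to 1.5 µM CdCl2 or none for 6 h before sorbitol (0.4 M, 20 min, 37°C). Phospho-P38 and phospho-JNK by immunoblotting of cleared lysates (equal protein, BCA); data from ≥3 experiments.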"}, "[13]": {"test_system": "PPM1A-regulated ERK phosphorylation in HEK293 cells", "assay": "EGF-stimulated ERK phosphorylation in PPM1A-overexpressing HEK293 cells", "type": "cell-based, human", "details": "HEK293, PPM1A overexpression, 1.5 μM Cd^2+, EGF 5 ng/ml 5 min", "procedure,_shortened": "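HEK293 in DMEM (25 mM glucose, 10% FBS, penicillin/streptomycin), 37°C, 5% CO2, transiently transfected with Flag-tagged phosphatase or control vector. 36 h post-transfection, serum-starved 12 h, 1.5 µM CdCl2 or none for 6 h, then EGF 5 ng/ml, 5 min, 37°C. Lysates immunoblotted for phospho-ERK or phospho-AKT Ser473; actin loading control; ≥3 experiments.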"}, "[14]": {"test_system": "PPM1A D239K-regulated P38 and JNK-1 phosphorylation in HEK293 cells", "type": "cell-based, human", "details": "HEK293, PPM1A D239K overexpression, 1.5 μM Cd^2+", "procedure,_shortened": "as §3"}, "[15]": {"test_system": "HEK293 cells", "assay": "Cell cycle assay in PPM1A-overexpressing HEK293 cells", "type": "cell-based, human", "details": "HEK293, PPM1A overexpression, 1.5 μM Cd^2+, 24 h", "procedure,_shortened": "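HEK293 transfected with Flag-PPM1A, serum-starved 12 h (36 h post-transfection), given 1.5 µM CdCl2 for 24 h with cycling restarted by 10% FBS medium. Cells fixed in 75% ethanol at 4°C overnight, resuspended in PBS with 0.1% NaN3, stained with propidium iodide (50 µg/ml); DNA content by flow cytometry, G2/M percentage; ≥3 repeats.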"}, "[16]": {"test_system": "PC12 cells", "assay": "Apoptosis assay in PC12 cells", "type": "cell-based", "details": "1.5 or 2.5 μM Cd^2+, 24 h"}, "[17]": {"test_system": "PC12 cells overexpressing PPM1A D239K", "assay": "Apoptosis assay in PC12 cells overexpressing PPM1A D239K", "type": "cell-based", "details": "overexpression of Cd^2+ insensitive mutant D239K; 1.5 and 2.5 μM, 24 h"}}, "note": "Changes are numbered by the printed parent chain. “And” between values parts separate entries of the source, which are not always exact repeats. Equal values may be shown once."}
{"smiles": "[Cd+2]", "note": "[Cd^2+, cadmium]", "values": [{"measurement": "Ki", "setting": "[1]", "value": "< 1 µM and ~1 µM"}, {"measurement": "Ki", "setting": "[2]", "value": "< 1 µM and ~1 µM"}, {"measurement": "IC50", "setting": "[3]", "value": 130, "unit": "µM"}, {"measurement": "IC50", "setting": "[4]", "value": 3000, "unit": "µM"}, {"measurement": "effect on dephosphorylation of phospho-ERK", "setting": "[5]", "value": "substantially blocked"}, {"measurement": "effect on dephosphorylation of phospho-ERK", "setting": "[6]", "value": "substantially blocked"}, {"measurement": "effect on dephosphorylation of phospho-ERK", "setting": "[7]", "value": "no effect"}, {"measurement": "effect on dephosphorylation of phospho-ERK", "setting": "[8]", "value": "minimally affected"}, {"measurement": "effect on dephosphorylation of phospho-ERK", "setting": "[9]", "value": "minimally affected"}, {"measurement": "IC50", "setting": "[10]", "value": "low micromolar range"}, {"measurement": "IC50", "setting": "[11]", "value": "low micromolar range"}, {"measurement": "effect on PPM1A block of sorbitol-induced P38 and JNK-1 phosphorylation", "setting": "[12]", "value": "drastically reversed"}, {"measurement": "effect on PPM1A reduction of EGF-induced ERK phosphorylation", "setting": "[13]", "value": "reversed"}, {"measurement": "effect on D239K block of sorbitol-induced P38 and JNK-1 phosphorylation", "setting": "[14]", "value": "much weaker effects"}, {"measurement": "effect on PPM1A-induced increase in proportion of cells in G2/M", "setting": "[15]", "value": "greatly reversed"}, {"measurement": "PC12 cell apoptosis", "setting": "[16]", "value": "induced"}, {"measurement": "PC12 cell apoptosis", "setting": "[17]", "value": "did not promote"}]}
